Assay outcomes: PubChem BioAssay, several laboratories
NSD2 inh: inhibitors of human histone methyltransferase NSD2. O96028. NSD2 peptide methylation, AlphaScreen, 120 min. inhibition, % at 12.5 µM. actives 0.54% (n = 310,000); in the data active = inhibition above about 50%
UCH37 inh: blocks the human deubiquitinase UCH37 | Q9Y5K5 | purified proteasome/UCH37, Ub-AMC cleavage fluorescence | inhibition, % (concentration not given with the values) | actives 0.33% (n = 330,000) | AID 588478;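 active = mean inhibition over replicate wells above about 20%, limit read from the data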;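 note: 0% = compound-free wells with enzyme and 100% = wells lacking proteasome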
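system = Proteasome-associated human UCH37 deubiquitinase | amount = 0.15 nM proteasome as dispensed | medium = pH 7.4 Tris-HCl (50 mM) with ovalbumin, ATP-MgCl2, DTT | incubation = 30 min preincubation with enzyme, 25 min cleavage at room temperature | detection = AMC fluorescence 355/460 nm | read-out basis = percent inhibition | controls = no-proteasome and no-compound wells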
TDP2 inh: blocks human TDP2 phosphodiesterase activity | O95551 | recombinant TDP2, T5PNP hydrolysis, p-nitrophenol absorbance 415 nm | actives 0.34% (n = 370,000) | inhibition, % at 12.8 µM | AID 720702;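 active = inhibition above the mean of all tested compounds plus 3 SD, set per campaign, cut at about 25% in these data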;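 note: 0% = DMSO with enzyme and 100% = buffer with substrate but no TDP2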
Target sequence (O95551 whole entry, looked up): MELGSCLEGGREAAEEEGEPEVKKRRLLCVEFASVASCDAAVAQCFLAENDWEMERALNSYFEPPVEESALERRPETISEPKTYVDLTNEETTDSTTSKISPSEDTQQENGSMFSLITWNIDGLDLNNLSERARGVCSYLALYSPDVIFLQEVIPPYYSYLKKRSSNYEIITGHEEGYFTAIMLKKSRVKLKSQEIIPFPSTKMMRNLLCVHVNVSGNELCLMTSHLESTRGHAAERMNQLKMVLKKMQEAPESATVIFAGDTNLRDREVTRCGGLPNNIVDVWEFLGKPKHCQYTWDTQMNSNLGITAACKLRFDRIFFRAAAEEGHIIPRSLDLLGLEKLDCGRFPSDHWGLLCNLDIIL
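System: recombinant human TDP2 / Amount: 120 nM TDP2 per well / Also added: 5 mM T5PNP chromogenic substrate / Doses: 12.8 µM single point, 1% DMSO / Incubation: 2 h at 37 °C / Detection: p-Nitrophenol epi absorbance / Evaluation: % inhibition relative to enzyme-containing and enzyme-free wells / Repeats: singlicate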
LEDGF integ inh: blocks HIV-1 LEDGF/p75-dependent DNA integration; TR-FRET IN-LEDGF/p75 DNA integration, Eu/Cy5; inhibition, % at 3.7 µM; actives 0.64% (n = 370,000);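 active = inhibition above the screen-wide mean plus 3 SD, cut at about 13% in these data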;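 note: signal is the Cy5 over europium emission ratio at 671 and 618 nm; 0% = plate median of compound wells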
CASP6 VEID inh: caspase-6 (human) enzyme inhibition. actives 0.53% (n = 350,000). purified caspase-6, Z-VEID-R110 cleavage fluorescence. inhibition, % at 12.5 µM;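 active = mean inhibition across replicates at least about 35%, with every replicate also reaching that limit, limit read from the data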;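 note: 0% = median of neutral control wells and 100% = no fluorescence left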
Target sequence (P55212 24-179 limits assumed): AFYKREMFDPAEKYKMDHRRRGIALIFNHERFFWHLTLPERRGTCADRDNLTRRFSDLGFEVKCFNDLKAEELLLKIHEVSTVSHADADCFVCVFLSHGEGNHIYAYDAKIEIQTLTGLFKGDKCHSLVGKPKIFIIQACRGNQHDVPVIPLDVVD
Target sequence (P55212 194-293 limits assumed): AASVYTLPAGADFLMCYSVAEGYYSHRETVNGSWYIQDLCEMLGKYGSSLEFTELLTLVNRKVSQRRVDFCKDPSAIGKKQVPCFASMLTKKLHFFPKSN
UCH37 confirm: UCH37 Ub-AMC cleavage inhibition, confirmed | shares compounds with UCH37 inh | Proteasome-bound UCH37, Ub-AMC cleavage fluorescence | inhibition, % at 20 µM | actives 27% (n = 480);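 active = average inhibition over replicates above about 50%, so the earlier screening hit is confirmed, limit read from the data; inactive = the rest, counted as false positives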;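 note: based on cleavage rate fitted by regression over a 30 min kinetic read; 0% = proteasome plus Ub-AMC and 100% = Ub-AMC without proteasome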
Starred values were filed as active, the others as inactive; i = inactive; x = no result given. Only some compounds are listed: those with a hit (about 1.3% of all), similar ones and a draw of the others.

SMILES	NSD2 inh	UCH37 inh	TDP2 inh	LEDGF integ inh	CASP6 VEID inh	UCH37 confirm
C=CCn1c(COc2ccc(Cl)cc2)nnc1SCC(=O)NN=Cc1cccc(O)c1	x	-2	x	x	x	x
CC(=NNC(=O)CN(c1ccccc1)S(=O)(=O)c1ccccc1[N+](=O)[O-])C(C)(C)C	x	2	x	x	x	x
CN(C)C=Nc1ncc(-c2ncc(C(F)(F)F)cc2Cl)cn1	x	i	x	x	x	x
COc1ccccc1NC(=O)c1ccccc1C(=O)Nc1ccccc1OC	x	1	14	-1	-1	x
COc1cc(/C=N/NC(=O)c2cc(C)oc2C)ccc1OCc1ccccc1	4	x	3	84*	0	x
Nc1cc(-c2cccc([N+](=O)[O-])c2)[nH]n1	-2	39*	3	3	1	6
CCCC(=O)Nc1ccc(NCc2ccc(C)s2)cc1	-2	2	3	2	-3	x
CCN(CC)C(=O)COc1ccc(/C(C)=N/NC(=O)c2ccccc2O)cc1	2	x	-3	-7	38*	x
C#CCOCCOCCOCCNc1nc(N2CCN(C(=O)[C@H](CCCCN)n3cc(CN)nn3)CC2)nc(N2CCN(C(=O)[C@H](CCCCN)n3cc([C@@H](N)[C@H](C)CC)nn3)CC2)n1	x	36*	3	0	-340	4
CS(=O)(=O)NCCC1=CCCCC1	1	44*	5	0	x	80*
COc1ccccc1NCC(=O)NN=Cc1c(O)ccc2ccccc12	x	-29	x	x	x	x
Cc1[nH]n(-c2ccccc2)c(=O)c1C(C[N+](=O)[O-])c1ccccc1Cl (configuration not stated)	8	30*	3	-3	x	1
CCCCCCCCCCCCCCCC[n+]1ccc(C=NO)cc1	x	53*	x	x	x	57*
NS(=O)(=O)c1ccc(Nc2ccc([N+](=O)[O-])c3nonc23)cc1	x	26*	-4	2	20	5
Cn1cccc1/C=C1\SC(=S)N(CC(=O)O)C1=O	3	25*	-1	1	2	30
CC1=Nc2ccccc2/C1=C/c1sc(=S)n(-c2cccc(C(=O)O)c2)c1O	18	26*	3	0	6	57*
O=C(O)CC1S/C(=N/N=Cc2ccc(-c3ccc(Cl)cc3[N+](=O)[O-])o2)NC1=O (configuration not stated)	x	28*	x	x	x	17
CCOc1ccc(CNC(=S)NN=Cc2ccncc2)cc1	x	44*	x	x	x	-11
Cc1ccc(NCc2ccccc2O)cc1	1	0	8	-2	x	x
O=C(NN=Cc1cccnc1)c1cc(-c2ccccc2)nc2ccccc12	x	2	x	x	x	x
CCOc1ccc(C=NNC(=O)C(C)N(c2ccc(OC)cc2)S(C)(=O)=O)cc1OCC (configuration not stated)	x	2	x	x	x	x
C=CCN1C(=O)/C(=C/c2ccc(OC(C)=O)c(OCC)c2[N+](=O)[O-])SC1=S	13	42*	9	4	-1	x
N#Cc1cn(-c2ccccc2)nc1C(=O)c1ccccc1	-1	37*	-10	0	x	15
CN(C)CCNS(=O)(=O)c1ccc2c3c(cccc13)C(=O)N2	4	i	4	1	-4	x
COc1ccc2nc(N3C(=O)C(O)=C(C(=O)c4ccco4)C3c3ccccc3OC)sc2c1 (configuration not stated)	5	10	0	-3	8	x
SMILES	NSD2 inh	UCH37 inh	TDP2 inh	LEDGF integ inh	CASP6 VEID inh	UCH37 confirm
O=C(Cn1cncn1)NCCCc1ccccc1	-3	4	3	-4	75*	x
O=C(NN=Cc1cccc(C(F)(F)F)c1)C1CCN(c2ncc(C(F)(F)F)cc2Cl)CC1	x	-1	x	x	x	x
Cc1[nH]c2ccccc2c1/C=N/NC(N)=S	10	x	1	-6	2	x
CCc1ccc(OC)c(S(=O)(=O)Nc2ccccc2C)c1	2	5	-7	1	-5	x
COc1cc(C=NNC(=O)c2cc(C)oc2C)ccc1OCc1ccccc1	x	7	x	x	x	x
C=CCN1C=CC(=CC=C(C#N)C#N)C=C1	12	29*	7	0	-4	20
Cc1ccccc1NS(=O)(=O)c1cc(C(=O)NCCC2=CCCCC2)ccc1Cl	-8	55*	-2	4	x	47
Cc1ccc(/C=C2/C(=N)N3N=C(CC(=O)N4CCCC4)SC3=NC2=O)o1	4	19	4	6	11	x
COc1ccc(CC(=O)NCC(=O)NN=C(C)c2ccco2)cc1	x	-1	x	x	x	x
O=C(N/N=C/c1cn(Cc2ccccc2)c2ccccc12)c1cc(O)cc(O)c1	5	x	1	7	53*	x
COc1cc(/C=C(\C#N)c2nc3ccccc3s2)cc([N+](=O)[O-])c1O	5	26*	-6	3	16	53*
CN1CCC[C@@H]1CCNC(=O)c1cccc2c1C(=O)c1ccc(N3CCCC3)cc1S2(=O)=O	x	52*	-5	4	-7	13
CCOC(=O)c1c(N2C(=O)C3CC(C)=C(C)CC3C2=O)sc(C)c1C (configuration not stated)	0	43*	0	1	x	64*
Cn1c(=O)c2ccccc2n(CC(=O)NCCC2=CCCCC2)c1=O	2	32*	6	-2	0	47
O=C(Nc1ccccc1-c1ccccc1)c1ccco1	x	1	-6	-1	x	x
Cn1c(Cc2nc3ccccc3n2C)nc2ccccc21	x	42*	1	-2	x	15
COc1cc(OC)c(OC)cc1C=NNC(=O)c1cnccn1	x	41*	x	x	x	27
Cc1ccc(S(=O)(=O)N(CC(=O)NN=Cc2cccc(C)c2)c2cccc3cccnc23)cc1	x	1	x	x	x	x
Cc1ccc(S(=O)(=O)NN=CC(C)(C)CO)cc1	x	2	x	x	x	x
Cc1cc(N=Nc2ccccc2C(=O)O)c(C)c(C)c1O	24	25*	13	-1	4	39
COc1ccc(C2/C(=C(/O)c3cnn(-c4ccccc4)c3C)C(=O)C(=O)N2CCN(C)C)cc1OC (configuration not stated)	x	15	-7	-3	-3	x
Cc1cc(/C=N/NC(=O)C(O)(c2ccccc2)c2ccccc2)c(C)n1-c1cccc(C(=O)O)c1	x	x	-10	5	43*	x
COc1cc(C=NNC(=O)C(=O)/C=C2\NC3(CCCC3)Cc3ccccc32)ccc1O	x	6	x	x	x	x
Cc1ccccc1NC(=O)C(C)OC(=O)C1CC(=O)N(Cc2ccco2)C1 (configuration not stated)	1	2	0	2	55*	x
CC(=O)N1CCCc2cc(S(=O)(=O)NCc3ccc(C)cc3)ccc21	0	1	0	3	x	x
O=C(Cn1cnc2ccccc21)NN=Cc1ccccc1	x	2	x	x	x	x
Cc1ccc(NC(=O)c2noc3c2CCC3)cc1C	10	2	10	6	54*	x
Cc1cc(NC(=O)c2cccc(Cl)c2)n[nH]1	x	35*	-3	-1	0	11
O=C(O)c1cccc(Cn2c(Cl)c(C=NNC(=O)c3ccccc3)sc2=O)c1	x	2	x	x	x	x
